Assay results reported in the RNAGym collection of RNA variant scans (doi:10.1126/science.aae0568).
This sample holds only a part of the variants without activity.

B1: tRNA (parent)
chain: GUUCCGUUGGCGUAAUGGUAACGCGUCUCCCUCCUAAGGAGAAGACUGCGGGUUCGAGUCCCGUACGGAACG

Variants of: B1
Assay: yeast fitness relative to wild type (ratio to wild type); higher = fitter; tRNA-Arg(CCU), competitive growth, 37 C, YPD
Method in brief: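 Amplicons of the tRNA-Arg(CCU) gene were sequenced, 100-nucleotide paired-end, from the start population and from each end population of a pooled yeast competition. The competition, in six parallel replicates, lasted 24 hours in YPD at 37°C. Fitness relative to wild type was calculated from changes in genotype frequencies. Genotypes had to have ≥ 100 starting reads, and estimates < 0.5 were set to 0.5.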

Row | Variant | yeast fitness
1 | U7A A20G G68A | ≤ 0.5
2 | U7A A20U G23C U26A C33A A57U | ≤ 0.5
3 | U7A A20U G52A | ≤ 0.5
4 | U7A A21C | 0.54
5 | U7A A21C A45G | 0.571
6 | U7A A21C C29U A37G A57G | ≤ 0.5
7 | U7A A21C C29U A37G C55U | 0.568
8 | U7A A21C C30U A42C G48C | ≤ 0.5
9 | U7A A21C C33A A45U C62A | ≤ 0.5
10 | U7A A21C U26A C30A A45G G52A | 0.547
11 | U7A A21C U32C | ≤ 0.5
12 | U7A A21C U54C | ≤ 0.5
13 | U7A A21C U54C C61G | ≤ 0.5
14 | U7A A21G | 0.738
15 | U7A A21G C30G | ≤ 0.5
16 | U7A A21G C30G A36G | ≤ 0.5
17 | U7A A21G C30G A36G C46G C66U | ≤ 0.5
18 | U7A A21U A42G C55U A70C | ≤ 0.5
19 | U7A A21U A65C | 0.577
20 | U7A A21U C27G C33G A45U | 0.506
21 | U7A A21U G38C A45G U59A | ≤ 0.5

Row | Variant | yeast fitness
22 | U7A A21U G41A | 0.619
23 | U7A A21U G41A C66A | 0.684
24 | U7A A21U G41A U64A | ≤ 0.5
25 | U7A A21U G51C C62U | 0.816
26 | U7A A36G | 0.662
27 | U7A A36G A40U C46G | ≤ 0.5
28 | U7A A36G A43G C62A | ≤ 0.5
29 | U7A A36U A37U | 0.768
30 | U7A A36U A45G U47A | ≤ 0.5
31 | U7A A36U A45G U47A G68A | ≤ 0.5
32 | U7A A36U C55U A65U | 0.555
33 | U7A A37C A43C | 0.583
34 | U7A A37C A43C A65G | ≤ 0.5
35 | U7A A37G | 0.585
36 | U7A A37G A40G A43G G52C U59G | 0.556
37 | U7A A37G A40G A43G G52C U59G C66U A69U | ≤ 0.5
38 | U7A A37G A40G A69U | ≤ 0.5
39 | U7A A37U | 0.696
40 | U7A A37U C62A | 0.571
41 | U7A A40U A43C | 0.656
42 | U7A A40U C55G G63C | ≤ 0.5

Row | Variant | yeast fitness
43 | U7A A40U C61G G67U | ≤ 0.5
44 | U7A A40U G67A | ≤ 0.5
45 | U7A A42C C62U | ≤ 0.5
46 | U7A A42C U47A G63C A69C | ≤ 0.5
47 | U7A A42G C46A C55G | ≤ 0.5
48 | U7A A42G C46G A65C | 0.66
49 | U7A A42U | 0.696
50 | U7A A43C | 0.824
51 | U7A A43C G48A A57C G68U | ≤ 0.5
52 | U7A A43G G51C | 0.537
53 | U7A A43U G52C | ≤ 0.5
54 | U7A A45C C66U | 0.535
55 | U7A A45C G68A | ≤ 0.5
56 | U7A A45C U47A G68A | ≤ 0.5
57 | U7A A45G C61A A70G | ≤ 0.5
58 | U7A A45G C61G | ≤ 0.5
59 | U7A A45U | 0.672
60 | U7A A45U C60A | ≤ 0.5
61 | U7A A57C | 0.54
62 | U7A A57G | 0.759
63 | U7A A57U U59A A69C | 0.702

Row | Variant | yeast fitness
64 | U7A A65C | 0.917
65 | U7A A65C A69C | ≤ 0.5
66 | U7A A65G | 1.03
67 | U7A A65U A70G | 0.677
68 | U7A A70G | 0.829
69 | U7A A70U | 0.689
70 | U7A C11A | ≤ 0.5
71 | U7A C11A A14C C34A | ≤ 0.5
72 | U7A C11A A20G G23A U26G G50A G52A C60U C61G | ≤ 0.5
73 | U7A C11A A21C C29U C49U G56A | ≤ 0.5
74 | U7A C11A C30A | ≤ 0.5
75 | U7A C11A C33U C55G G56A | 0.838
76 | U7A C11G C27U A37C G51C | ≤ 0.5
77 | U7A C11G C31G U32C A43U | ≤ 0.5
78 | U7A C11G U28G U32A G38C | ≤ 0.5
79 | U7A C11U | 0.686
80 | U7A C11U A15G A65C | ≤ 0.5
81 | U7A C11U A36U C62U C66U | ≤ 0.5
82 | U7A C11U A40G A42U C62A | ≤ 0.5
83 | U7A C11U C22U G38C | ≤ 0.5
84 | U7A C11U U47A | ≤ 0.5
